Experimental data pooled from the literature.
Protocols differ between the studies behind these lines.
CYP1A2: Cytochrome P450 1A2 (CYP1A2, Homo sapiens, UniProt P05177)

SMILES	target or system	assay	test system	setting	measurement	result
O=C1C(=O)c2cccnc2-c2ncccc21.O=C1C(=O)c2cccnc2-c2ncccc21.O=C1C(=O)c2cccnc2-c2ncccc21.[Cu+2].[O-][Cl+3]([O-])([O-])[O-].[O-][Cl+3]([O-])([O-])[O-]	Vero	cell growth or viability, MTT		72 h	CC50	> 200 µM
CN(C)C(=O)c1cc2cnc(Nc3ccc(-c4ccc5c(=O)cc(N6CCOCC6)oc5c4)cc3)nc2n1C1CCCC1.Cl			BALB/c mouse, plasma	oral, 20 mg/kg	Cmax	3300 ng/mL
CCCSc1ccc2nc(NC(=O)OC)[nH]c2c1	Vero	cell growth or viability, MTT		72 h	CC50	> 200 µM
CC[C@H](C)[C@@H]([C@@H](CC(=O)N1CCC[C@H]1[C@H](OC)[C@@H](C)C(=O)N[C@@H](Cc1ccccc1)C(=O)NCCCO)OC)N(C)C(=O)[C@@H](NC(=O)[C@H](C(C)C)N(C)C)C(C)C	Cytochrome P450 3A4 (CYP3A4, Homo sapiens, UniProt P08684)	enzyme activity, inhibitor	human, liver microsomes		IC50	43.6 µM
NS(=O)(=O)c1ccc(-c2ccc(Nc3ccncc3)cc2)cc1	BHK-21	cell growth or viability, MTT		100 µM	viability	76%
N#Cc1cccc(-c2ccc3ncc(-c4cc(F)cc(F)c4)c(N4CCC(N)CC4)c3c2)c1O			human, plasma	oral, 20 mg, single dose	Vd/F	300 L
COC(=O)N[C@H](C(=O)N1CCC[C@H]1c1nc(-c2ccc3c(c2)O[C@@H](c2ccccc2)n2c-3cc3cc(-c4c[nH]c([C@@H]5CCCN5C(=O)[C@@H](NC(=O)OC)C(C)C)n4)ccc32)c[nH]1)C(C)C	BHK-21	cell growth or viability, CCK-8		48 h	CC50	> 600 µM
CC(=O)O[C@@H]1[C@@H](O)[C@H](O[C@H]2CC[C@]34C[C@]35CC[C@]3(C)[C@@H]([C@@]6(C)CC[C@@H](C(C)(C)O)O6)[C@@H](O)C[C@@]3(C)[C@@H]5C[C@H](O[C@@H]3O[C@H](CO)[C@@H](O)[C@H](O)[C@H]3O)[C@H]4C2(C)C)OC[C@H]1O	CYP1A2	enzyme activity, inhibitor	human, liver microsomes		IC50	> 200 µM
C#CCC(Cc1cnc2nc(N)nc(N)c2n1)c1ccc(C(=O)N[C@@H](CCC(=O)O)C(=O)O)cc1 (some centres unmarked)	BHK-21	cell growth or viability, CCK-8		48 h	CC50	104 µM
COc1ccc2c(c1)CN(C(=O)CCN1CCC(Cc3ccccc3)CC1)CC[S@@+]2[O-]			male human, plasma	intravenous, 0.15 mg/kg, healthy volunteers	Vd	86.7 L
NS(=O)(=O)c1ccc(-c2ccc(Nc3ccc(F)c(Cl)c3)cc2)cc1	BHK-21	cell growth or viability, MTT		100 µM	viability	75%
OC[C@H]1O[C@@H](c2cc(Cc3ccc(C4CC4)cc3)c(Cl)c3c2CCO3)[C@H](O)[C@@H](O)[C@@H]1O			human, plasma	oral, 0.3 mg, single dose, fasted	Vd/F	167 L
CC(=O)O[C@H]1[C@H](O[C@H]2CC[C@]34C[C@]35CC[C@]3(C)[C@@H]([C@@]6(C)CC[C@@H](C(C)(C)O)O6)[C@@H](O)C[C@@]3(C)[C@@H]5C[C@H](O[C@@H]3O[C@H](CO)[C@@H](O)[C@H](O)[C@H]3O)[C@H]4C2(C)C)OC[C@@H](O)[C@@H]1O	CYP1A2	enzyme activity, inhibitor	human, liver microsomes		IC50	> 200 µM
C[C@@H](Oc1ccc(S(C)(=O)=O)cc1C(=O)N1C[C@@H]2C[C@]2(c2cc(C(F)(F)F)on2)C1)C(F)(F)F			human, plasma	oral, 10 mg, single dose, fasted	Vd/F	273 L
